Data as given in publication PMC9069315 (Acta Pharmaceutica Sinica. B, 2021).
Positions count from the first letter of the chain named. Several values for one entry are separate records, joined by “and”; a condition that tells them apart may be missing. Equal entries are not always repeated.

Experiments:
[1] = In vitro stability in saline and mouse serum; type: in vitro ADME; conditions: 2 h
[2] = target: T1, σ2 receptor (Rattus norvegicus, UniProt Q5U3Y7); conditions: cited from earlier work
T1 sequence (Q5U3Y7 1-176): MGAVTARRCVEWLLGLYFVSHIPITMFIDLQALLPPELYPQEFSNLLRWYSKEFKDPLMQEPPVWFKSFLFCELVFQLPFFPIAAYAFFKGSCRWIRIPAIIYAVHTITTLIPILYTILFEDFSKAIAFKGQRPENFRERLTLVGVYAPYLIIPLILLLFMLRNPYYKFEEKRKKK

[3] = target: T2, σ2 receptors (Mus musculus, UniProt Q8VD00); experiment: Ex vivo autoradiography in mouse brain; conditions: baseline, 30 min p.i., male ICR mice
T2 sequence (Q8VD00 1-176): T1 sequence (Q5U3Y7 1-176) with V4L, T5A, M26L, L33V, F71L, V105A, I118L, I127V, N136S, F169Y

[4] = Biodistribution in male ICR mice; type: in vivo, mouse; conditions: i.v.
In short: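 Male ICR mice (20 ± 2 g, 4–5 weeks) received the radiotracer, and tissues were sampled at the listed times after injection. Uptake is given as percentage of injected dose per gram of tissue (% ID/g), as means ± SD, n = 5.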

[5] = target: T1, σ2 receptor; experiment: Micro-PET/CT imaging in Sprague-Dawley rats; type: in vivo; conditions: SD rats, CM398 10 μmol/kg 5 min before tracer, after 30 min
In short: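 Male SD rats (200 ± 10 g, 6–7 weeks) were injected intravenously with radiotracer, and a dynamic 120-min micro-PET/CT scan followed. Scans were run at baseline or with CM398 (10 μmol/kg) blocking. Whole-brain and regional time–activity curves were expressed as SUV, n = 3 per condition for whole brain; images were summed over 30–45 min.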

[6] = In vivo metabolic stability in ICR mice; set-up: species or system mouse; conditions: 30 min after injection, radio-HPLC
In short: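 ICR mice were injected with radiotracer (0.2 mL, 33.3 MBq). Brain and pancreas were dissected at 30 min, processed, and analysed by radio-HPLC for the intact-tracer fraction versus radioactive metabolites.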

[7] = target: T2, σ2 receptors; experiment: Blocking experiments in male ICR mice; type: in vivo; conditions: 30 min p.i.
In short: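 Male ICR mice (20 ± 2 g, 4–5 weeks) were pre-dosed 5 min before about 280 kBq of radiotracer, with either unlabeled compound (0.1 mL, 3 μmol/kg) or CM398 (0.1 mL; 3, 5, 10 or 20 μmol/kg). Tissues were taken at 30 min p.i. Brain uptake (% ID/g) and brain-to-blood ratio were compared with unblocked controls.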

[8] = target: P-glycoprotein (P-gp) (Mus musculus, UniProt P21447); experiment: Effect of P-gp on brain uptake; type: in vivo; conditions: male ICR mice
In short: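 Male ICR mice (20 ± 2 g, 4–5 weeks) were given the P-gp inhibitor cyclosporine A 60 min before the radioligand. Radioactivity in brain and blood was measured and the brain-to-blood ratio derived, n = 5–8 per group, means ± SD. Groups were compared by independent two-tailed Student's t test.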

[9] = CM398 5 μmol/kg 5 min before tracer
[10] = unlabeled compound 3 μmol/kg 5 min before tracer
[11] = cyclosporine A 60 min before tracer, 2 min p.i., P < 0.05

Chain of P-glycoprotein (P-gp) (P21447 whole entry): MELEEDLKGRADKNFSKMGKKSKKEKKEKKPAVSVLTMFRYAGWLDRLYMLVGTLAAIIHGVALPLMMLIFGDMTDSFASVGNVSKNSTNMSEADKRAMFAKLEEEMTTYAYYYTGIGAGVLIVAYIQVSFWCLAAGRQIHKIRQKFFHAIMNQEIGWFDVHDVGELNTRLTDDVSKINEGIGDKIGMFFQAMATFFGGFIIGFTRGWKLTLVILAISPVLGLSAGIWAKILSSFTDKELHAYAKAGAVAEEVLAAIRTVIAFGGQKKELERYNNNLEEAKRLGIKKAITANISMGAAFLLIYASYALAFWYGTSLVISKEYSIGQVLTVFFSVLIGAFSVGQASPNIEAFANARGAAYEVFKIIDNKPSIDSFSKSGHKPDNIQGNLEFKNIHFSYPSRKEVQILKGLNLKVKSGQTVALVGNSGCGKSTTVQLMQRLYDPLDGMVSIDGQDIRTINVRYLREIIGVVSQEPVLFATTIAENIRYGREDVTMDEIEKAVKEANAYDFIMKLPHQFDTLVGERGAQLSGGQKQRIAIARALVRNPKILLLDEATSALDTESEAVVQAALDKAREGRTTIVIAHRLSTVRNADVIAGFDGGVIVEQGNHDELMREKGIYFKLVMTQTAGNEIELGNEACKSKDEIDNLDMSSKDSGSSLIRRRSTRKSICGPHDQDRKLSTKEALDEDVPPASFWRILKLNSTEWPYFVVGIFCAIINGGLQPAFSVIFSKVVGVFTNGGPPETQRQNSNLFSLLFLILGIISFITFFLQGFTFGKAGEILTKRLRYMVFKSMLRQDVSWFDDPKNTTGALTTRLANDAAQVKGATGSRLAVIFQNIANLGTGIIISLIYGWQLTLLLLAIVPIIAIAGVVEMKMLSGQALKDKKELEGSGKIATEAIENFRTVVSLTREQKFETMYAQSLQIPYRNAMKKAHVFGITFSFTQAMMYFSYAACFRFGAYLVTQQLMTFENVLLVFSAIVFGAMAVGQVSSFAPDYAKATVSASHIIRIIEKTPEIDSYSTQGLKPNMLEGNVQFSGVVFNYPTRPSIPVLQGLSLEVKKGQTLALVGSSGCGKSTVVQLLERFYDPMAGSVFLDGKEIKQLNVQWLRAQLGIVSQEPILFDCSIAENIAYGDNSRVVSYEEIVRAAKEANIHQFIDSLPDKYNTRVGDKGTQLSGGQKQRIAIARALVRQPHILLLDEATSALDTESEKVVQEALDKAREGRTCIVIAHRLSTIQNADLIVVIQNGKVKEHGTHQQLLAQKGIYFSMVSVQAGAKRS

## COc1cc2c(cc1OC)CN(CCCCn1ccc3c(OCC[18F])cccc31)C2 [[^18F]9, 1-(4-(5,6-dimethoxyisoindolin-2-yl)butyl)-4-(2-[^18F]fluoroethoxy)-1H-indole]
[1]; mouse serum, 37 °C
  RCP after incubation (in vitro stability): > 99%
[1]; saline, ambient temperature
  RCP after incubation (in vitro stability): > 99%
[2]; read-out: Ki (σ2)
  Ki: 1.79 ± 0.86 nM
[2]; subtype selectivity
  Ki (σ1)/Ki (σ2): 207
[3]
  Radioactivity distribution in the mouse brain (ex vivo autoradiography): widely and heterogeneously distributed
[4]; 2 min p.i.
  Blood uptake: 2.39 ± 0.36 % ID/g
  Bone uptake: 2.59 ± 0.66 % ID/g
  Brain uptake: 4.44 ± 0.59 % ID/g
  Brain/Blood ratio: 1.87 ± 0.13
  Heart uptake: 21.57 ± 1.58 % ID/g
  Kidney uptake: 18.89 ± 2.48 % ID/g
  Liver uptake: 3.24 ± 0.67 % ID/g
  Lung uptake: 108.47 ± 20.11 % ID/g
  Muscle uptake: 4.38 ± 0.99 % ID/g
  Pancreas uptake: 8.74 ± 0.29 % ID/g
  Small intestine uptake: 6.21 ± 0.81 % ID/organ
  Spleen uptake: 5.01 ± 1.80 % ID/g
  Stomach uptake: 1.21 ± 0.14 % ID/organ
[4]; 15 min p.i.
  Blood uptake: 0.70 ± 0.08 % ID/g
  Bone uptake: 3.02 ± 0.45 % ID/g
  Brain uptake: 4.95 ± 0.36 % ID/g
  Brain/Blood ratio: 7.2 and 7.21 ± 1.36
  Heart uptake: 11.23 ± 0.91 % ID/g
  Kidney uptake: 18.40 ± 2.45 % ID/g
  Liver uptake: 6.13 ± 0.94 % ID/g
  Lung uptake: 36.37 ± 6.47 % ID/g
  Muscle uptake: 3.74 ± 0.33 % ID/g
  Pancreas uptake: 12.75 ± 2.12 % ID/g
  Small intestine uptake: 7.27 ± 0.88 % ID/organ
  Spleen uptake: 7.51 ± 1.17 % ID/g
  Stomach uptake: 1.52 ± 0.19 % ID/organ
[4]; 30 min p.i.
  Blood uptake: 0.48 ± 0.08 % ID/g
  Bone uptake: 4.50 ± 0.38 % ID/g
  Brain uptake: 5.04 ± 0.67 % ID/g
  Brain/Blood ratio: 10.6 and 10.57 ± 1.86 and 10.57
  Heart uptake: 7.55 ± 1.30 % ID/g
  Kidney uptake: 20.61 ± 1.80 % ID/g
  Liver uptake: 8.69 ± 0.44 % ID/g
  Lung uptake: 17.93 ± 2.42 % ID/g
  Muscle uptake: 3.90 ± 0.23 % ID/g
  Pancreas uptake: 18.93 ± 2.95 % ID/g
  Small intestine uptake: 10.80 ± 0.36 % ID/organ
  Spleen uptake: 9.93 ± 1.43 % ID/g
  Stomach uptake: 1.54 ± 0.20 % ID/organ
[4]; 60 min p.i.
  Blood uptake: 0.42 ± 0.05 % ID/g
  Bone uptake: 4.64 ± 1.57 % ID/g
  Brain uptake: 4.43 ± 0.39 % ID/g
  Brain/Blood ratio: 10.6 and 10.56 ± 0.83
  Heart uptake: 3.49 ± 0.62 % ID/g
  Kidney uptake: 17.40 ± 3.97 % ID/g
  Liver uptake: 10.97 ± 0.95 % ID/g
  Lung uptake: 9.95 ± 1.62 % ID/g
  Muscle uptake: 3.01 ± 0.51 % ID/g
  Pancreas uptake: 22.66 ± 3.36 % ID/g
  Small intestine uptake: 10.73 ± 1.27 % ID/organ
  Spleen uptake: 11.35 ± 2.85 % ID/g
  Stomach uptake: 1.39 ± 0.27 % ID/organ
[4]; 120 min p.i.
  Blood uptake: 0.42 ± 0.03 % ID/g
  Bone uptake: 5.57 ± 0.53 % ID/g
  Brain uptake: 3.41 ± 0.13 % ID/g
  Brain/Blood ratio: 8.11 ± 0.37
  Heart uptake: 2.76 ± 0.41 % ID/g
  Kidney uptake: 12.36 ± 0.81 % ID/g
  Liver uptake: 11.9 ± 1.52 % ID/g
  Lung uptake: 7.53 ± 1.07 % ID/g
  Muscle uptake: 3.01 ± 0.27 % ID/g
  Pancreas uptake: 24.21 ± 1.57 % ID/g
  Small intestine uptake: 10.88 ± 0.38 % ID/organ
  Spleen uptake: 10.51 ± 0.37 % ID/g
  Stomach uptake: 1.22 ± 0.13 % ID/organ
[5]
  Reduction of radiotracer accumulation in the whole-brain (micro-PET): > 60%
[6]
  Parent compound fraction of radioactivity in brain: ≥ 95%
[6]; n = 3
  Parent compound fraction of radioactivity in pancreas: ~10%
[7]; [9]
  Blocking effect of CM398 (5 μmol/kg), Brain: 39%
  Blocking effect of CM398 (5 μmol/kg), Brain/Blood: 75%
[7]; [10]
  Self-blocking effect, Brain: 58%
  Self-blocking effect, Brain/Blood: 90%
[8]; cyclosporine A 50 mg/kg 60 min before tracer, 50 mg/kg
  P-gp substrate: moderate P-gp substrates and moderate P-gp substrate and Yes
[8]; [11]
  Increase in brain-to-blood ratio with cyclosporine A: 35%
  Increase in initial brain uptake with cyclosporine A: 49%
[8]; cyclosporine A 60 min before tracer, 2 min p.i., P > 0.05
  Change in blood uptake with cyclosporine A: slight increase without significance
